# Measured values taken from ChEMBL document CHEMBL1149630, “Damipipecolin and damituricin, novel bioactive bromopyrrole alkaloids from the Mediterranean sponge Axinella damicornis” (2007).
# The source made the active and inactive calls. No cut-off for these calls is given here.
# Assays:
# [1] = system: PC-12; assay: Cytotoxicity against PC12 cells at 10 ug/ml after 72 hrs by MTT assay; type: functional, cell-based
# Procedure, shortened: (§1)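 Cells exposed 72 h to a range of concentrations; viability by MTT colorimetric read at 595 nm after overnight incubation at 37 °C. PC12 grown in DMEM/10% FCS/5% horse serum; HeLa and L5178y in RPMI 1640/10% FCS; all at 37 °C, 5% CO2.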
# [2] = system: HeLa; assay: Cytotoxicity against HeLa cells at 10 ug/ml after 72 hrs by MTT assay; type: functional, cell-based; settings: Homo sapiens; procedure, shortened: as §1
# [3] = system: L5178Y; assay: Cytotoxicity against L5178y cells at 10 ug/ml after 72 hrs by MTT assay; type: functional, cell-based; procedure, shortened: as §1
# [4] = system: Primary neuron; assay: Effect on 5-HT/CaCl2 induced increase in intracellular calcium level in rat primary neuronal cells pretreated for 5 mins at 0.1 ug/ml after 10 mins; type: functional, cell-based
# [5] = Effect on 5-HT/CaCl2 induced increase in intracellular calcium level in rat primary neuronal cells pretreated for 5 mins at 0.1 ug/ml after 20 mins in relative to control; type: functional, Primary neuron
# Procedure, shortened: (§2)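 Rat cortical neurons from E17–18 Wistar embryos were grown serum-free on poly-L-lysine glass. They were loaded with 4 μM fura-2-AM for 1 h at 37 °C. Cells were preincubated 5 min with compound (0.01–10 µg/ml) in Ca/Mg-free Locke's, pH 7.4. 200 µM 5-HT plus 2.5 mM CaCl2 was added at 10 min. The 340/380 ratio increase was imaged over 20 min as % of DMSO/water control, ±SD of 3–5 experiments, ~90 cells each.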
# [6] = Effect on 5-HT/CaCl2 induced increase in intracellular calcium level in rat primary neuronal cells pretreated for 5 mins at 0.3 ug/ml after 20 mins in relative to control; type: functional, Primary neuron; procedure, shortened: as §2
# [7] = Effect on 5-HT/CaCl2 induced increase in intracellular calcium level in rat primary neuronal cells pretreated for 5 mins at 1 ug/ml after 20 mins in relative to control; type: functional, Primary neuron; procedure, shortened: as §2
# [8] = Effect on 5-HT/CaCl2 induced increase in intracellular calcium level in rat primary neuronal cells pretreated for 5 mins at 0.03 ug/ml after 20 mins in relative to control; type: functional, Primary neuron; procedure, shortened: as §2
# [9] = system: Primary neuron; assay: Effect on 5-HT/CaCl2 induced increase in intracellular calcium level in rat primary neuronal cells pretreated for 5 mins at 0.01 ug/ml after 20 mins in relative to control; type: functional, cell-based; procedure, shortened: as §2
# [10] = system: Primary neuron; assay: Effect on 5-HT/CaCl2 induced increase in intracellular calcium level in rat primary neuronal cells pretreated for 5 mins at 3 ug/ml after 20 mins in relative to control; type: functional, cell-based; procedure, shortened: as §2
# [11] = system: Primary neuron; assay: Effect on 5-HT/CaCl2 induced increase in intracellular calcium level in rat primary neuronal cells pretreated for 5 mins at 10 ug/ml after 20 mins in relative to control; type: functional, cell-based; procedure, shortened: as §2
# [12] = system: Neuron; assay: Effect on L-glutamic acid/CaCl2 induced increase in intracellular calcium level in rat neuronal cells pretreated for 5 mins at 0.1 ug/ml after 20 mins in relative to control; type: functional
# Procedure, shortened: (§3)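 Rat cortical neurons were loaded with 4 μM fura-2-AM, then preincubated 5 min with 0.1, 1 or 10 µg/ml compound in Ca/Mg-free Locke's, pH 7.4. 200 µM L-glutamic acid plus 2.5 mM CaCl2 was added at 10 min. The 340/380 nm ratio increase was recorded over 20 min and expressed as % of vehicle control.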
# [13] = system: Neuron; assay: Effect on L-glutamic acid/CaCl2 induced increase in intracellular calcium level in rat neuronal cells pretreated for 5 mins at 1 ug/ml after 20 mins in relative to control; type: functional; procedure, shortened: as §3
# [14] = system: Neuron; assay: Effect on L-glutamic acid/CaCl2 induced increase in intracellular calcium level in rat neuronal cells pretreated for 5 mins at 10 ug/ml after 20 mins in relative to control; type: functional; procedure, shortened: as §3
# [15] = system: Neuron; assay: Effect on NMDA/CaCl2 induced increase in intracellular calcium level in rat neuronal cells pretreated for 5 mins at 10 ug/ml after 20 mins in relative to control; type: functional
# Procedure, shortened: (§4)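 Rat cortical neurons were fura-2-loaded (4 μM, 1 h, 37 °C) and preincubated 5 min with 0.1, 1 or 10 µg/ml compound in Ca/Mg-free Locke's, pH 7.4. They were stimulated at 10 min with 200 µM NMDA plus 2.5 mM CaCl2. The fura-2 340/380 ratio change was followed for 20 min and set relative to the vehicle control (100%).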
# [16] = system: Neuron; assay: Effect on NMDA/CaCl2 induced increase in intracellular calcium level in rat neuronal cells pretreated for 5 mins at 0.1 ug/ml after 20 mins in relative to control; type: functional; procedure, shortened: as §4
# [17] = system: Neuron; assay: Effect on NMDA/CaCl2 induced increase in intracellular calcium level in rat neuronal cells pretreated for 5 mins at 1 ug/ml after 20 mins in relative to control; type: functional; procedure, shortened: as §4
# [18] = system: Suberites domuncula; assay: Effect on 5-HT/CaCl2 induced increase in intracellular calcium level in Suberites domunculas sponge cell pretreated for 5 mins at 1 ug/ml in relative to control
# [19] = system: Suberites domuncula; assay: Effect on 5-HT/CaCl2 induced increase in intracellular calcium level in Suberites domunculas sponge cell pretreated for 5 mins at 0.1 ug/ml in relative to control
# [20] = system: PC-12; assay: Effect on 5-HT/CaCl2 induced increase in intracellular calcium level in PC12 cells pretreated for 5 mins at 1 ug/ml after 20 mins in relative to control; type: functional
# Procedure, shortened: (§5)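 Cells on poly-L-lysine coverglass, loaded with 10 μM fura-2-AM (1 h, 37 °C), washed, held 1 h. In Ca2+/Mg2+-free Locke's solution pH 7.4, 1 μg/ml compound added for 5 min, then 200 μM 5-HT plus 2.5 mM CaCl2 at 10 min. 340/380 nm ratio recorded ≥20 min; rise vs 0.1% DMSO or water control set to 100%; three independent experiments, mean ± SD.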
# [21] = system: HEK293; assay: Effect on 5-HT/CaCl2 induced increase in intracellular calcium level in HEK cells pretreated for 5 mins at 1 ug/ml after 20 mins in relative to control; type: functional, cell-based; settings: Homo sapiens; procedure, shortened: as §5
smiles,measurement,setting,value
O=C(O[C@@H]1CCN[C@@H](C(=O)O)C1)c1cc(Br)c[nH]1 [DAMIPIPECOLIN],Activity,[1],Not toxic
same,Activity,[2],Not toxic
same,Activity,[3],Not toxic
same,Activity,[4],Active
same,Activity,[5],11.2%
same,Activity,[6],29.7%
same,Activity,[7],38%
same,Activity,[8],71.6%
same,Activity,[9],inactive
same,Activity,[10],inactive
same,Activity,[11],inactive
same,Activity,[12],83.3%
same,Activity,[13],90.5%
same,Activity,[14],96.6%
same,Activity,[15],105.9%
same,Activity,[16],114.1%
same,Activity,[17],70.4%
same,Activity,[18],inactive
same,Activity,[19],inactive
C[N+]1(C)C[C@H](OC(=O)c2cc(Br)c[nH]2)C[C@@H]1C(=O)[O-] [DAMITURICIN],Activity,[1],Not toxic
same,Activity,[2],Not toxic
same,Activity,[3],Not toxic
same,Activity,[20],43.8%
same,Activity,[21],inactive
